pEC50: −log10 of the molar value.
How the values were obtained:
[1] = Increase in insulin releasing activity in Syrian golden hamster HIT-T15 cells at 100 uM after 1 hr relative to control; type: functional, Mesocricetus auratus
Summary of the method: (§1)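 Pre-incubated 1 h, then 1 h with compound at a range of concentrations in DMSO, 37 °C; solvent-matched control. Insulin in medium measured by radioimmunoassay. Mean ± sd, n = 3; EC50 is concentration giving 50% increase in insulin release.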

[2] = Increase in insulin releasing activity in Syrian golden hamster HIT-T15 cells at 1 uM after 1 hr relative to control; type: functional, Mesocricetus auratus; summary of the method: as §1
[3] = Increase in insulin releasing activity in Syrian golden hamster HIT-T15 cells at 10 uM after 1 hr relative to control; type: functional, Mesocricetus auratus; summary of the method: as §1
[4] = test system: Rattus norvegicus; assay: Decrease in plasma glucose level in Sprague-Dawley rat at 3 mg/kg, po after 180 mins relative to control; type: functional; set-up: scale not given: the % may be the effect or the level left
Summary of the method: (§2)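 Normal SD rats (180–220 g), fasted overnight, 8–10 per group. Single oral dose 3 mg/kg in 0.5% CMC-Na vehicle, then oral glucose 2.5 g/kg immediately after. Caudal-vein blood drawn before dosing and at 15, 30, 60, 120, 180 min. Serum glucose measured by glucose oxidase method. Reported as % decrease versus vehicle control group.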

[5] = test system: Rattus norvegicus; assay: Decrease in plasma glucose level in Sprague-Dawley rat at 3 mg/kg, po after 30 mins relative to control; type: functional; set-up: scale not given: the % may be the effect or the level left; summary of the method: as §2
[6] = test system: Rattus norvegicus; assay: Decrease in plasma glucose level in Sprague-Dawley rat at 3 mg/kg, po after 120 mins relative to control; type: functional; set-up: scale not given: the % may be the effect or the level left; summary of the method: as §2
[7] = test system: Rattus norvegicus; assay: Decrease in plasma glucose level in Sprague-Dawley rat at 3 mg/kg, po after 60 mins relative to control; type: functional; set-up: scale not given: the % may be the effect or the level left; summary of the method: as §2
[8] = test system: Rattus norvegicus; assay: Decrease in plasma glucose level in Sprague-Dawley rat at 3 mg/kg, po after 15 mins relative to control; type: functional; set-up: scale not given: the % may be the effect or the level left; summary of the method: as §2
[9] = Increase in insulin releasing activity in Syrian golden hamster HIT-T15 cells after 1 hr; type: functional, cell-based, Mesocricetus auratus; summary of the method: as §1
[10] = test system: 3T3-L1; assay: Effect on insulin sensitizing activity in mouse 3T3-L1 cells assessed as increase in triglyceride accumulation at 10 uM after 7 days; type: functional
Summary of the method: (§3)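 3T3-L1 preadipocytes in DMEM/10% FBS, grown to 2 days postconfluence. Differentiation induced with insulin, 0.5 mM IBMX and dexamethasone. Compound (1 or 10 mmol/L, DMSO diluted 1000-fold) present during first 4 days of differentiation; 0.1% DMSO negative control. Day 7: oil red O staining, dye extracted with isopropanol, OD 510 nm. Three or four independent experiments.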

[11] = test system: 3T3-L1; assay: Effect on insulin sensitizing activity in mouse 3T3-L1 cells assessed as increase in triglyceride accumulation at 1 uM after 7 days; type: functional; summary of the method: as §3

Row | pEC50 [9] | Structure (SMILES) | Activity [1] [%] | Activity [2] [%] | Activity [3] [%] | Activity [4] [%] | Activity [5] [%] | Activity [6] [%] | Activity [7] [%] | Activity [8] [%] | Activity [10] [%] | Activity [11] [%]
1 | – | CC(C)[C@H]1CC[C@H](C(=O)N[C@H](Cc2ccc(OCCN(C)c3ccccn3)cc2)C(=O)O)CC1 | 59.4 | 24.4 | 36.2 | – | – | – | – | – | – | –
2 | – | CC(C)[C@H]1CC[C@H](C(=O)N[C@@H](Cc2ccc(O)cc2)C(=O)O)CC1 | 64.8 | 17.5 | 35.4 | – | – | – | – | – | – | –
3 | 6.15 | O=C(O)[C@H](CC(=O)N1C[C@H]2CCCC[C@H]2C1)Cc1ccccc1 [MITIGLINIDE] | 120 | 52.5 | 66 | 70.3 | 36.2 | 87.3 | 61.7 | 16.5 | – | –
4 | – | CC(C)[C@H]1CC[C@H](C(=O)N[C@H](Cc2ccc(OCCn3ccc4ccccc43)cc2)C(=O)O)CC1 | 112 | 37.8 | 58.8 | – | – | – | – | – | – | –
5 | – | CC(C)[C@H]1CC[C@H](C(=O)N[C@H](Cc2ccc(OCc3ccc(C(F)(F)F)cc3)cc2)C(=O)O)CC1 | 152.1 | 29.8 | 85.6 | – | – | – | – | – | – | –
6 | 6.27 | Cc1oc(-c2ccccc2)nc1CCOc1ccc(C[C@H](NC(=O)[C@H]2CC[C@H](C(C)C)CC2)C(=O)O)cc1 | 329.2 | 68.5 | 131.2 | 2.07 | 8.51 | 11.3 | 4.47 | 4.73 | 46.01 | 38.14
7 | – | CC(C)[C@H]1CC[C@H](C(=O)N[C@@H](Cc2ccc(OCCN(C)c3ccccn3)cc2)C(=O)O)CC1 | 83.7 | 26 | 41.5 | – | – | – | – | – | – | –
8 | 6.02 | CCOc1ccc(C[C@H](NC(=O)[C@H]2CC[C@H](C(C)C)CC2)C(=O)O)cc1 | 151.3 | 55.8 | 99.9 | – | – | – | – | – | – | –
9 | – | CN(CCOc1ccc(CC2SC(=O)NC2=O)cc1)c1ccccn1 (configuration not stated) [ROSIGLITAZONE] | – | – | – | – | – | – | – | – | 35.87 | 38.8
10 | – | CC(C)[C@H]1CC[C@H](C(=O)N[C@@H](Cc2ccc(OCCN(C)c3nc4ccccc4o3)cc2)C(=O)O)CC1 | 126.9 | 35.5 | 72.8 | – | – | – | – | – | – | –
11 | 5.55 | CC(C)[C@H]1CC[C@H](C(=O)N[C@H](Cc2ccc(OCc3ccccc3)cc2)C(=O)O)CC1 | 171.1 | 38.9 | 94.4 | – | – | – | – | – | – | –
12 | – | CC(C)[C@H]1CC[C@H](C(=O)N[C@@H](Cc2ccc(OCc3ccc(C(F)(F)F)cc3)cc2)C(=O)O)CC1 | 156.9 | 47.9 | 76.7 | – | – | – | – | – | – | –
13 | 6.92 | Cc1oc(-c2ccccc2)nc1CCOc1ccc(C[C@@H](NC(=O)[C@H]2CC[C@H](C(C)C)CC2)C(=O)O)cc1 | 487.4 | 105.2 | 200.9 | 11.4 | 36.4 | 17.3 | 33.7 | 21.2 | – | –
14 | – | CC(C)[C@H]1CC[C@H](C(=O)N[C@H](Cc2ccc(O)cc2)C(=O)O)CC1 | 122.2 | 34.2 | 69.6 | – | – | – | – | – | – | –
15 | – | CC(C)[C@H]1CC[C@H](C(=O)N[C@@H](Cc2ccc(OCCn3ccc4ccccc43)cc2)C(=O)O)CC1 | 146.6 | 35.7 | 74.9 | – | – | – | – | – | – | –
16 | – | CC(C)[C@H]1CC[C@H](C(=O)N[C@H](Cc2ccc(OCCN(C)c3nc4ccccc4o3)cc2)C(=O)O)CC1 | 145.1 | 24.8 | 81.7 | – | – | – | – | – | – | –
17 | 6.59 | CCOc1ccc(C[C@@H](NC(=O)[C@H]2CC[C@H](C(C)C)CC2)C(=O)O)cc1 | 183.8 | 76.2 | 107.3 | – | – | – | – | – | – | –
18 | 5.12 | CC(C)[C@H]1CC[C@H](C(=O)N[C@H](Cc2ccccc2)C(=O)O)CC1 [NATEGLINIDE] | 124.3 | 36.3 | 66.8 | – | – | – | – | – | – | –
19 | 5.98 | CC(C)[C@H]1CC[C@H](C(=O)N[C@@H](Cc2ccc(OCc3ccccc3)cc2)C(=O)O)CC1 | 225.9 | 53.1 | 147.5 | – | – | – | – | – | – | –
20 | 6.26 | CCCCOc1ccc(C[C@H](NC(=O)[C@H]2CC[C@H](C(C)C)CC2)C(=O)O)cc1 | 326.2 | 73.4 | 136.7 | – | – | – | – | – | – | –
21 | – | CC(C)[C@H]1CC[C@H](C(=O)N[C@@H](Cc2ccccc2)C(=O)O)CC1 [(S)-NATEGLINIDE] | 61.1 | 26.4 | 35.3 | – | – | – | – | – | – | –
22 | 6.19 | CCCCOc1ccc(C[C@@H](NC(=O)[C@H]2CC[C@H](C(C)C)CC2)C(=O)O)cc1 | 261.6 | 58.9 | 107.1 | – | – | – | – | – | – | –

From ChEMBL document CHEMBL1156707, “Insulin-releasing activity of a series of phenylalanine derivatives” (Eur J Med Chem, 2008)
